The species named for experiment [1] is Canis familiaris. Nature of the experiment: Effective dose required to inhibit 50% of apomorphine effect(95% confidence limits). Format: functional. As to conditions: Canis lupus familiaris. In a few lines: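 Dogs were given the test drug orally, with saline controls, and then challenged with apomorphine. Vomiting frequency was counted in groups of 2–8 dogs per dose. ED50 and its 95% confidence limits were obtained by probit analysis. Significance against controls used Student's t test.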

Experiment [2] concerns the target T1, Adrenergic receptor alpha-1 (Rattus norvegicus, UniProt P15823+P23944+P43140).
T1 sequence (P15823 whole entry): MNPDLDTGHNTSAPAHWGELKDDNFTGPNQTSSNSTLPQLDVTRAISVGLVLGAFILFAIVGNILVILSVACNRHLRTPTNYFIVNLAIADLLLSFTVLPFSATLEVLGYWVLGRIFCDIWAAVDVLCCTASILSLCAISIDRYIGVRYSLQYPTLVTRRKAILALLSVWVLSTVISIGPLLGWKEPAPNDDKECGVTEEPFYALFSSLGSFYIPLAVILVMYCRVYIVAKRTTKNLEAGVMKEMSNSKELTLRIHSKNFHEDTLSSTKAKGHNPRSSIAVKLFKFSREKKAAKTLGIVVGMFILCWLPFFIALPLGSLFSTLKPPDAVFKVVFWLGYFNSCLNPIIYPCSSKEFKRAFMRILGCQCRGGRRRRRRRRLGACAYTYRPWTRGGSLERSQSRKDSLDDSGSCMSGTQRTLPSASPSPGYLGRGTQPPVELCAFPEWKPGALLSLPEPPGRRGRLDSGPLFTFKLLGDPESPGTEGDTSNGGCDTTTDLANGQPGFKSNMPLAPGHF
T1 sequence (P23944 whole entry): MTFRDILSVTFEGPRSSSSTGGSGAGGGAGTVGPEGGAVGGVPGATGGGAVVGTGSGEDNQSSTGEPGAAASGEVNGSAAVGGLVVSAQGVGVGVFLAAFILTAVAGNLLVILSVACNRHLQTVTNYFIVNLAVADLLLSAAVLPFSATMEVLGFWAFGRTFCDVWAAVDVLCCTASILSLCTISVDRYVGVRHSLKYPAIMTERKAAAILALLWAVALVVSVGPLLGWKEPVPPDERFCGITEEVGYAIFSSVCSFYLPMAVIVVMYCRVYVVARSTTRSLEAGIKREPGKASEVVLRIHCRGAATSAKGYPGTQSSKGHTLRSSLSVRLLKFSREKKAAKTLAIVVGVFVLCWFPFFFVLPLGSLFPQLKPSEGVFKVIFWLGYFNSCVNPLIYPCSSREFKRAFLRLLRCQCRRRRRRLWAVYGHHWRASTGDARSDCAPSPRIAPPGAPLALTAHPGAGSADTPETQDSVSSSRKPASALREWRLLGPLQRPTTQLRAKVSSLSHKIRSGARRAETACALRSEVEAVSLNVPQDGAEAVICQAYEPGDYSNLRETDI
T1 sequence (P43140 whole entry): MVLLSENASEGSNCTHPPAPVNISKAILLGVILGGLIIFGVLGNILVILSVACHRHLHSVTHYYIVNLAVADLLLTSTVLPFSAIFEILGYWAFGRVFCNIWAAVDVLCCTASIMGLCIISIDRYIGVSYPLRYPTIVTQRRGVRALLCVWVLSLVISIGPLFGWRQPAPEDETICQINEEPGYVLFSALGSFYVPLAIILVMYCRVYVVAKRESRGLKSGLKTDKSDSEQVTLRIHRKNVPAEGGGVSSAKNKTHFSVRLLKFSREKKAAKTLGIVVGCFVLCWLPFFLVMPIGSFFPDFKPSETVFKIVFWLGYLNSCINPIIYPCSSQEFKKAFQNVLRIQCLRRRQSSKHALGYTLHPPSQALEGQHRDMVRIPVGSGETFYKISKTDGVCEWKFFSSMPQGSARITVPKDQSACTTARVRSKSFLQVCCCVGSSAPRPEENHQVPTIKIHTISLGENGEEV
Nature of the experiment: Inhibitory activity against Alpha-1 adrenergic receptor by 3H ligand binding experiments. Format: protein assay. Summed up: (§1)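 Competition binding on rat brain synaptic membranes at 10 mg wet tissue per assay, with compounds at 0.01–1000 μM. Radioligand and tissue: S1, [3H]serotonin, frontal cortex; S2, [3H]spiperone, frontal cortex; α1, [3H]WB-4101, whole brain; α2, [3H]clonidine, whole brain. Assays ended by rapid filtration and scintillation counting. IC50 was derived by probit analysis.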

Experiment [3] concerns the target T2, Adrenergic receptor alpha-2 (Rattus norvegicus, UniProt P22086+P19328+P22909).
T2 sequence (P22086 whole entry): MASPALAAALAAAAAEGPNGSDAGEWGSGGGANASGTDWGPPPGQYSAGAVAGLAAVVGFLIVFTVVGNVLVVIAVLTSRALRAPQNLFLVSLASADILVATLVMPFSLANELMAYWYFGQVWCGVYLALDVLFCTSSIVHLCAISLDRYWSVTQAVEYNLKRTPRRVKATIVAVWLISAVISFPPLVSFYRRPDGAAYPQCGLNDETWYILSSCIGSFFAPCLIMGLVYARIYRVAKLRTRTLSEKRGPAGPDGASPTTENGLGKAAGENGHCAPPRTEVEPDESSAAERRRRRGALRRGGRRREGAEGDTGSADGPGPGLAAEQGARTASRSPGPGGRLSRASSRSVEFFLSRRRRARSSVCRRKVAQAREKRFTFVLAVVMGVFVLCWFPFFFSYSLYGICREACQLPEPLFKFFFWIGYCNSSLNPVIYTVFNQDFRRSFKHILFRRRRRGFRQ
T2 sequence (P19328 whole entry): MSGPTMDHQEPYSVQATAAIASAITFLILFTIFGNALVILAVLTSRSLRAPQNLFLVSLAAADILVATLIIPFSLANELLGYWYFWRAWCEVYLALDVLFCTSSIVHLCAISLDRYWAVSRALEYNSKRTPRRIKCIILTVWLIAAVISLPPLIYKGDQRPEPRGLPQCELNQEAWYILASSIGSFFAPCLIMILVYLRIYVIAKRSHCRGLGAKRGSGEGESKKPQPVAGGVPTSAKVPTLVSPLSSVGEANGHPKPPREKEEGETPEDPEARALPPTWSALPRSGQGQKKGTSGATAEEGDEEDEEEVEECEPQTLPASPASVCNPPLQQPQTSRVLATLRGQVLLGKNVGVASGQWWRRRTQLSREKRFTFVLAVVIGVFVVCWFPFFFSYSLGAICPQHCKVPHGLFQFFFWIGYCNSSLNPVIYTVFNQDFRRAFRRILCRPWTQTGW
T2 sequence (P22909 whole entry): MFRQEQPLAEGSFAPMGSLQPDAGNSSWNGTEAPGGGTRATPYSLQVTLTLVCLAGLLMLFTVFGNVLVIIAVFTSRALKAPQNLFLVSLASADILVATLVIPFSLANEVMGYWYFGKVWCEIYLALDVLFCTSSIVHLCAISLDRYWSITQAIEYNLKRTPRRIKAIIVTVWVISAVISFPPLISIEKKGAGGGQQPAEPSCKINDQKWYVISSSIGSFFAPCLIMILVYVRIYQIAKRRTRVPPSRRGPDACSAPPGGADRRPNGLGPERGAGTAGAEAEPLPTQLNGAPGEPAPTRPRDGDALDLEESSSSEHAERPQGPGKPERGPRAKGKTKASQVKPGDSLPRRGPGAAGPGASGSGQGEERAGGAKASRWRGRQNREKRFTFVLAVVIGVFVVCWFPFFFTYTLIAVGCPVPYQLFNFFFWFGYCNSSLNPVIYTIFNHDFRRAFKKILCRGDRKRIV
Kind of experiment: Inhibitory activity against alpha-2 adrenergic receptor by 3H ligand binding experiments. Format: protein assay.

Experiment [4] relates to Canis familiaris. Nature of the experiment: Compound was tested for anti-apomorphine effect in 3 dogs and the vomiting frequency expressed at a dose of 1.0 mg/kg perorally. In kind it is functional, Canis lupus familiaris. The note with it: route oral. In a few lines: (§2)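 Dogs received oral test article, then were challenged with apomorphine, and vomiting frequency was counted; saline controls were run. ED50 with 95% confidence limits was derived by probit analysis. Significance versus control was tested by Student's t test.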

The test system of experiment [5] is Canis familiaris. Kind of experiment: Compound was tested for anti-apomorphine effect in 3 dogs and the vomiting frequency expressed at a dose of 0.5 mg/kg perorally. As to conditions: route oral. In kind it is functional, Canis lupus familiaris. Summed up:
as §2

Experiment [6] relates to Canis familiaris. Nature of the experiment: Compound was tested for anti-apomorphine effect in 3 dogs and the vomiting frequency expressed at a dose of 2.0 mg/kg perorally. The note with it: route oral. Format: functional, Canis lupus familiaris. In a few lines: as §2
The target of experiment [7] is Serotonin 1 (5-HT1) receptor (Rattus norvegicus, UniProt P28564+P30940+P19327+P28565). Nature of the experiment: Inhibitory activity against 5-hydroxytryptamine 1 receptor by 3H ligand binding experiments. Format: protein assay. In a few lines: as §1
The test system of experiment [8] is Rattus norvegicus. Nature of the experiment: Gastric emptying of phenol red semisolid meal in rats at dose of 2.0 mg/kg, administered perorally. Format: functional. The note with it: route oral.
Experiment [9] concerns Canis familiaris. Nature of the experiment: Compound was tested for anti-apomorphine effect in 3 dogs and the vomiting frequency expressed at a dose of 0.2 mg/kg perorally. In kind it is functional, Canis lupus familiaris. As to conditions: route oral. In a few lines:
as §2

The target of experiment [10] is D(2) dopamine receptor (Rattus norvegicus, UniProt P61169). Nature of the experiment: Inhibitory activity against dopamine receptor D2 by 3H ligand binding experiments. Summed up: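 Competition binding used rat striatal synaptic membranes (10 mg wet tissue per assay) with [3H]spiperone. Test compounds spanned 0.01–1000 μM. Assays were started by adding tissue and stopped by rapid glass-fibre filtration with ice-cold buffer washes. Filters were solubilised and radioactivity counted.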

For experiment [11], the species on record is Canis familiaris. Nature of the experiment: Effective dose required to inhibit 50% of apomorphine effect. In kind it is functional. As to conditions: Canis lupus familiaris. Summed up:
as §2

Experiment [12] has as its system Canis familiaris. Nature of the experiment: Compound was tested for anti-apomorphine effect in 8 dogs and the vomiting frequency expressed at a dose of 1.0 mg/kg perorally. Format: functional, Canis lupus familiaris. The note with it: route oral. In a few lines:
as §2

Experiment [13] has as its system Canis familiaris. Nature of the experiment: Compound was tested for anti-apomorphine effect in 8 dogs and the vomiting frequency expressed at a dose of 10.0 mg/kg perorally. As to conditions: route oral. Format: functional, Canis lupus familiaris. In a few lines: as §2
For experiment [14], the target named is Serotonin 2 (5-HT2) receptor (Rattus norvegicus, UniProt P30994+P08909+P14842). Kind of experiment: Inhibitory activity against 5-hydroxytryptamine 2 receptor by 3H ligand binding experiments. Format: protein assay.

pIC50: −log10 of the molar value.

Consider two compounds from ChEMBL document CHEMBL1125819, “Novel benzamides as selective and potent gastrokinetic agents. 2. Synthesis and structure-activity relationships of 4-amino-5-chloro-2-ethoxy-N-[[4-(4-fluorobenzyl)-2- morpholinyl]methyl] benzamide citrate (AS-4370) and related compounds” (J Med Chem, 1991).

Sequence of D(2) dopamine receptor (P61169 whole entry): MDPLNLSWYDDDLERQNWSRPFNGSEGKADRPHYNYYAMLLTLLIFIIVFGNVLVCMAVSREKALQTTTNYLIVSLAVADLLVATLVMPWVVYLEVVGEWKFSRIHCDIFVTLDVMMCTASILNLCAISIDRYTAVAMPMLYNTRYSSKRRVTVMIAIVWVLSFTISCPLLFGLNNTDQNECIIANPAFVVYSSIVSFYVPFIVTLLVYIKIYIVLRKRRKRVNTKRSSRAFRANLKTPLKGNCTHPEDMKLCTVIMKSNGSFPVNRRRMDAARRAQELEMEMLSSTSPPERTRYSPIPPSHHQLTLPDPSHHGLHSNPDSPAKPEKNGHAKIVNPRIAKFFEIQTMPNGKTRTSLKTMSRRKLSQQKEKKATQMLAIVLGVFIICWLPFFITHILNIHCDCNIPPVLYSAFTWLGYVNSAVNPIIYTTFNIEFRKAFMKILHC

For orientation: ED50 means the dose that gives a 50% effect, or the effect in half of the subjects. Lower therefore signals an effect at a small dose. As a reminder, the IC50 is the concentration that gives 50% inhibition. In experiment [1], `CCN(CC)CCNC(=O)c1cc(Cl)c(N)cc1OC` [METOCLOPRAMIDE] had an ED50 of 0.45 mg/kg. Besides, the results for the IC50 in experiment [2], in experiment [3] and in [7] were 32.8 µM, 7.7 µM and 7.8 µM, respectively. Further, the Vomiting frequency came to 1.3 in experiment [4], 4 in [5], 0.3 in experiment [6] and 7.7 in [9]. This compound displayed a GE in experiment [8] of 21%.
The term pIC50 denotes the negative decadic logarithm of the IC50, by convention in mol/L. A high value points to a low IC50. Regarding `CCOc1cc(N)c(Cl)cc1C(=O)NCC1CN(Cc2ccc(F)cc2)CCO1.O=C(O)CC(O)(CC(=O)O)C(=O)O` (configuration not stated) [MOSAPRIDE CITRATE], in [10], the pIC50 was below 4.00. The IC50 in experiment [2] is above 100 µM; in [3], above 10 µM; in experiment [14] it was above 100 µM; in experiment [7], above 100 µM. This compound also yielded an ED50 in [11] above 10 mg/kg. Also, the figures for the Vomiting frequency in experiment [12] and in [13] were 6.4 and 6.3, respectively.
